Assay results from ChEMBL document CHEMBL4004831, “Naphthalene diimide-polyamine hybrids as antiproliferative agents: Focus on the architecture of the polyamine chains” (Eur J Med Chem, 2017).
Converted amounts (≈) assume the structure as drawn. The source made the active and inactive calls. No cut-off for these calls is given here.

How the values were obtained:
Thermus aquaticus = experiment: Inhibition of Thermus aquaticus DNA polymerase-mediated amplification of fragment of pBR322 by PCR
In short: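 PCR amplification of a pBR322 fragment by Taq polymerase with increasing compound (0.25–40) for 25 cycles: 94 °C, 58 °C and 72 °C, 30 s each. Products were run on 2% agarose in 0.5X TBE (4.2 V/cm, 1.5 h) and stained with ethidium bromide. IC50 is the concentration halving activity; MIC is the lowest concentration that suppresses activity.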

MCF7 = experiment: Growth inhibition of human MCF7 cells incubated for 48 hrs by sulforhodamine B assay; assay type: functional; settings: MCF7, 48 h
Jurkat [1] = experiment: Induction of apoptosis in human Jurkat T cells assessed as caspase3 activation at 1.6 uM after 24 hrs by colorimetric assay relative to control; assay type: functional
In short: (§1)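 Jurkat cells were treated 24 h (0–6.4), and 3×10^6 cells were washed in PBS and lysed 10 min on ice. Cleared lysate was incubated 2 h at 37 °C in the dark with 10 mM DTT buffer and DEVD-pNA substrate. Absorbance at 405 nm was read against a no-substrate blank and expressed as fold over untreated cells. Valinomycin for 1 h was the positive control; three experiments.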

MDA-MB-435 = experiment: Growth inhibition of human MDA-MB-435 cells incubated for 48 hrs by sulforhodamine B assay; assay type: functional; settings: MDA-MB-435, 48 h
Jurkat [2] = experiment: Cell cycle arrest in human Jurkat T cells assessed as accumulation at G0/G1 phase at 3.2 uM after 24 hrs by propidium iodide staining based flow cytometry (reference value: 62.7 to 68.6%); assay type: functional
PC-3 = experiment: Growth inhibition of human PC3 cells incubated for 48 hrs by sulforhodamine B assay; assay type: functional; settings: PC-3, 48 h
Malme-3M = experiment: Growth inhibition of human MALME-3M cells incubated for 48 hrs by sulforhodamine B assay; assay type: functional
[3] = biological target: Telomerase reverse transcriptase (Homo sapiens) (UniProt O14746); experiment: Inhibition of telomerase activity in human HeLa cells using 5'AATCCGTCGAGCAGAGTT3' as substrate after 30 mins by Sybr green1 staining based TRAP-PCR method; assay type: cell-based
Sequence of Telomerase reverse transcriptase (Homo sapiens) (O14746 whole entry): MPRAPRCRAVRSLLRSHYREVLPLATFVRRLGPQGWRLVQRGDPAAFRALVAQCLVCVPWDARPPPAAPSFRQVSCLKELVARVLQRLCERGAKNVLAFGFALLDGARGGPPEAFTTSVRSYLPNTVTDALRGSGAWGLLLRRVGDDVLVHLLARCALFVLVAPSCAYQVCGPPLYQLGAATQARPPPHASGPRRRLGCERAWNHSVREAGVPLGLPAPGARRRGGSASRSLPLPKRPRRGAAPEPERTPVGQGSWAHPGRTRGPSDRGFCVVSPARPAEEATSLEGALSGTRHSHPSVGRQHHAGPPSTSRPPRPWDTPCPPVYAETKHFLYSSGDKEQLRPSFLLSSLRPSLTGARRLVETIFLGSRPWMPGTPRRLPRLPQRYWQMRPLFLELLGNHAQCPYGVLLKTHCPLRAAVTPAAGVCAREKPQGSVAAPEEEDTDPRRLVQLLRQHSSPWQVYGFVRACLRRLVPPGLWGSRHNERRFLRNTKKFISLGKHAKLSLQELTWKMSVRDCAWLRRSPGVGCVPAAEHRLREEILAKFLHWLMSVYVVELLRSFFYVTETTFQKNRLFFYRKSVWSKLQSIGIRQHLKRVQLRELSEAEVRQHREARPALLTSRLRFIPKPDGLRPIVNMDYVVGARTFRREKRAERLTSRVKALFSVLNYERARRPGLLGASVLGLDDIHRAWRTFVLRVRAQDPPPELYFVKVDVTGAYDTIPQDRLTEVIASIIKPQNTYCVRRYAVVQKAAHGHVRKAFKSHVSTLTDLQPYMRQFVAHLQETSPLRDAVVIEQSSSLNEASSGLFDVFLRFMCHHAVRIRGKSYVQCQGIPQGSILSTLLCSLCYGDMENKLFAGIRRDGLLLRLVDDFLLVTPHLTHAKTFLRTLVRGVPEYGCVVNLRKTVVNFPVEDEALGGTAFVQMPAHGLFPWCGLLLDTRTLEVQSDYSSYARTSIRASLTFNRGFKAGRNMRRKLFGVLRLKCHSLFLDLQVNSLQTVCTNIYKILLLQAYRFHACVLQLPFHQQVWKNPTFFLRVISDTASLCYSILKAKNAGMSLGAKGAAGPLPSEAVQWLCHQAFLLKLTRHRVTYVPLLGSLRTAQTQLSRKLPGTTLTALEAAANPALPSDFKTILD

OVCAR-8 = experiment: Growth inhibition of human OVCAR8 cells incubated for 48 hrs by sulforhodamine B assay; assay type: functional; settings: OVCAR-8, 48 h
HOP-92 = experiment: Growth inhibition of human HOP92 cells incubated for 48 hrs by sulforhodamine B assay; assay type: functional; settings: HOP-92, 48 h
SK-MEL-28 = experiment: Growth inhibition of human SK-MEL-28 cells incubated for 48 hrs by sulforhodamine B assay; assay type: functional; settings: SK-MEL-28, 48 h
SK-MEL-2 = experiment: Growth inhibition of human SK-MEL-2 cells incubated for 48 hrs by sulforhodamine B assay; assay type: functional; settings: SK-MEL-2, 48 h
Jurkat [4] = experiment: Induction of apoptosis in human Jurkat T cells at 3.2 uM after 24 hrs by annexin V-phycoerythrin/7-AAD staining based flow cytometry (reference value: 5.8 to 6.6%); assay type: functional
HT-29 = experiment: Growth inhibition of human HT-29 cells incubated for 48 hrs by sulforhodamine B assay; assay type: functional; settings: HT-29, 48 h
Escherichia coli [5] = experiment: Binding affinity to Escherichia coli supercoiled pBR322 DNA assessed as DNA intercalation up to 100 uM by agarose gel electrophoresis
In short: (§2)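 Supercoiled pBR322 mixed with ligand (0–100 µM) in 10 mM Tris, 50 mM KCl with no enzyme, then run on agarose gel. Shift in electrophoretic mobility was read as intercalation/binding.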

[6] = biological target: T1, DNA topoisomerase 2-alpha (Homo sapiens, UniProt P11388); experiment: Poison activity at human topoisomerase-2alpha assessed as stabilization of DNA-enzyme cleavage complex at 0.5 to 100 uM using supercoiled pBR322 DNA as substrate after 1 hr by ethidium bromide staining based agarose gel electrophoresis
T1 sequence (P11388 whole entry): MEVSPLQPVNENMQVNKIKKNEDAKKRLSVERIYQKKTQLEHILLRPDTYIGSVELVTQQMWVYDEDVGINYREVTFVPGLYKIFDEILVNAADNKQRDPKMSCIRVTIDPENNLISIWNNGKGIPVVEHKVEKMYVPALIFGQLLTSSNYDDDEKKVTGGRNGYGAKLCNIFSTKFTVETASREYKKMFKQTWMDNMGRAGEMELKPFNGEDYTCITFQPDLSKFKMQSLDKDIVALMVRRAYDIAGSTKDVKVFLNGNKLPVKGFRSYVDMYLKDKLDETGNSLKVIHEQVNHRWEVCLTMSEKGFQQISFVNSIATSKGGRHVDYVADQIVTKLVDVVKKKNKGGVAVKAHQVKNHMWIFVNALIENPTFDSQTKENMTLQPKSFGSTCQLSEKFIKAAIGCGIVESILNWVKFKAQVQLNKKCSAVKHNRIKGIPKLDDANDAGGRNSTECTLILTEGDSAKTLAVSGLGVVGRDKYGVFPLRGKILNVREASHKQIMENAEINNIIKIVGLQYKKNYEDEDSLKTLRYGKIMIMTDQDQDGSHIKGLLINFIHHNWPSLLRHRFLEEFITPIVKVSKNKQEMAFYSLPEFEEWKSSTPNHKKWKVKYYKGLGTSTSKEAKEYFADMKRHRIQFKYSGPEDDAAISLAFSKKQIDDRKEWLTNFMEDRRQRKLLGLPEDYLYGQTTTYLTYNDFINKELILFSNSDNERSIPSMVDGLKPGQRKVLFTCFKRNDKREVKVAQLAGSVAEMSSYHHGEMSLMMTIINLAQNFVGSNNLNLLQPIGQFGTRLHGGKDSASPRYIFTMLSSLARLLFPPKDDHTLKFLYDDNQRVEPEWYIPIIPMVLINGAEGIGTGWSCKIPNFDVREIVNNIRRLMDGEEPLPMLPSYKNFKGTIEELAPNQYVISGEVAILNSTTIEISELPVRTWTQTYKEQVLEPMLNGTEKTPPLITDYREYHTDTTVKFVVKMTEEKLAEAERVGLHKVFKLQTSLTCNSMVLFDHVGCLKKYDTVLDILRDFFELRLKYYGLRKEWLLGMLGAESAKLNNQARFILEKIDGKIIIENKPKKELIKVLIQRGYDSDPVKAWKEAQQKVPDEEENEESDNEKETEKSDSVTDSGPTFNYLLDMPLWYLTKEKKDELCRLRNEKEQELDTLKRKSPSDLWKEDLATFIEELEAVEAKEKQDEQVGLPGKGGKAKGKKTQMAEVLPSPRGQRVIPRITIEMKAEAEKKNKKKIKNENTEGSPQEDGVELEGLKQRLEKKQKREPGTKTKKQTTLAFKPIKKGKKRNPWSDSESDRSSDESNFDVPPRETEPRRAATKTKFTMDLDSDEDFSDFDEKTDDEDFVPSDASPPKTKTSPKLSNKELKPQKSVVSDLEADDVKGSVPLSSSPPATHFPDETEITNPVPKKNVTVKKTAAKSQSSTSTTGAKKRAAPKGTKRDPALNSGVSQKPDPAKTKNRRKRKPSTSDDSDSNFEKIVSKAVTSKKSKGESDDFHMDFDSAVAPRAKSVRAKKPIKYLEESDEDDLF
In short: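 Cleavage-complex test: supercoiled pBR322 was exposed to compound (0.5–100) with 5 U human topoisomerase IIα for 1 h at 37 °C. Products were run on 1% agarose in TAE with 0.1% SDS (4.9 V/cm, 90 min) and stained with ethidium bromide, with nicked and linearized pBR322 as markers.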

Jurkat [7] = experiment: Induction of apoptosis in human Jurkat T cells at 6.4 uM after 24 hrs by annexin V-phycoerythrin/7-AAD staining based flow cytometry (reference value: 5.8 to 6.6%); assay type: functional
SK-OV-3 = experiment: Growth inhibition of human SKOV3 cells incubated for 48 hrs by sulforhodamine B assay; assay type: functional; settings: SK-OV-3, 48 h
MDA-MB-468 = experiment: Growth inhibition of human MDA-MB-468 cells incubated for 48 hrs by sulforhodamine B assay; assay type: functional; settings: MDA-MB-468, 48 h
T47D = experiment: Growth inhibition of human T47D cells incubated for 48 hrs by sulforhodamine B assay; assay type: functional
DU-145 = experiment: Growth inhibition of human DU145 cells incubated for 48 hrs by sulforhodamine B assay; assay type: functional; settings: DU-145, 48 h
Jurkat [8] = experiment: Induction of apoptosis in human Jurkat T cells assessed as PARP cleavage at 3.2 uM after 24 hrs by flow cytometry (reference value: 4.8%); assay type: functional
[9] = biological target: T1, DNA topoisomerase 2-alpha; experiment: Inhibition of human topoisomerase-2alpha-mediated relaxation of supercoiled pBR322 DNA after 1 hr by ethidium bromide staining based agarose gel electrophoresis
In short: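 Supercoiled pBR322 was incubated with compound (0.5–100) and 1 U human topoisomerase IIα in enzyme buffer for 1 h at 37 °C. Reactions were stopped with Tris/EDTA/NaCl loading buffer (pH 8.0) and run on 1% agarose in TAE with 0.1% SDS (4.9 V/cm, 90 min), then stained with ethidium bromide. IC50 is the concentration reducing relaxation activity by 50%.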

RXF 393 = experiment: Growth inhibition of human RXF393 cells incubated for 48 hrs by sulforhodamine B assay; assay type: functional; settings: RXF 393, 48 h
Jurkat [10] = experiment: Induction of apoptosis in human Jurkat T cells assessed as caspase3 activation at 6.4 uM after 24 hrs by colorimetric assay relative to control; assay type: functional; in short: as §1
NCI-H23 = experiment: Growth inhibition of human NCI-H23 cells incubated for 48 hrs by sulforhodamine B assay; assay type: functional; settings: NCI-H23, 48 h
SF-268 = experiment: Growth inhibition of human SF268 cells incubated for 48 hrs by sulforhodamine B assay; assay type: functional; settings: SF-268, 48 h
Jurkat [11] = experiment: Cell cycle arrest in human Jurkat T cells assessed as accumulation at G2/M phase at 3.2 uM after 24 hrs by propidium iodide staining based flow cytometry (reference value: 17.1 to 20.8%); assay type: functional
OVCAR-5 = experiment: Growth inhibition of human OVCAR5 cells incubated for 48 hrs by sulforhodamine B assay; assay type: functional; settings: OVCAR-5, 48 h
Escherichia coli [12] = experiment: Binding affinity to Escherichia coli supercoiled pBR322 DNA up to 100 uM by agarose gel electrophoresis; in short: as §2

MIC (Thermus aquaticus) [µM] | GI50 (MCF7) [nM] | GI50 (MDA-MB-435) [nM] | GI50 (PC-3) [nM] | inhibition [3] | GI50 (OVCAR-8) [nM] | GI50 (SK-MEL-28) [nM] | GI50 (SK-MEL-2) [nM] | GI50 (HT-29) [nM] | GI50 (SK-OV-3) [nM] | GI50 (MDA-MB-468) [nM] | GI50 (T47D) [nM] | GI50 (DU-145) [nM] | IC50 [9] [nM] | GI50 (NCI-H23) [nM] | GI50 (OVCAR-5) [nM] | SMILES | GI50 (Malme-3M) [nM] | GI50 (HOP-92) [nM] | GI50 (RXF 393) [nM] | GI50 (SF-268) [nM] | other results
0.5 (≈ 0.286 µg/mL) | 185 | 184 | 230 | inactive | 231 | 313 | 223 | 188 | 290 | 85 | 215 | 853 | 8100 | 193 | 944 | COc1ccccc1CNCCCN1C(=O)c2ccc3c4c(ccc(c24)C1=O)C(=O)N(CCCNCCCCN)C3=O | 174 | 273 | 582 | 268 | fold change (FC) (Jurkat [1]): 2.6; Activity (Jurkat [2]): 59.7%; Activity (Jurkat [4]): 17.9%; Activity (Escherichia coli [5]): Active; Activity [6]: inactive; Activity (Jurkat [7]): 22.2%; Activity (Jurkat [8]): 16.6%; fold change (FC) (Jurkat [10]): 5.6; Activity (Jurkat [11]): 20.8%
 | 302 | 196 | 1660 |  | 421 | 1730 | 1440 | 1310 | 2670 | 406 | 1170 | 1380 |  | 1340 | 1950 | COc1ccccc1CNCCCN1C(=O)c2ccc3c4c(ccc(c24)C1=O)C(=O)N(CCCN)C3=O | 366 | 2100 | 377 | 1230 | 
0.25 (≈ 0.139 µg/mL) | 129 | 570 | 477 | inactive | 73 | 753 | 907 | 160 | 1040 | 246 | 793 | 638 | 1500 | 318 | 1410 | COc1ccccc1CNCCCN1C(=O)c2ccc3c4c(ccc(c24)C1=O)C(=O)N(CCCNCCCN)C3=O | 393 | 1120 | 246 | 410 | Activity (Jurkat [2]): 56.1%; Activity (Escherichia coli [5]): Active; Activity (Jurkat [7]): 14.5%; Activity (Jurkat [8]): 7.2%; Activity (Jurkat [11]): 27.8%
 | 2770 | 795 | 7450 |  | 2890 | 1400 | 4460 | 3360 | 6190 | 1890 | 342 | 5090 |  | 2990 | 5350 | CNCCCNCCCCNCCCN1C(=O)c2ccc3c4c(ccc(c24)C1=O)C(=O)N(CCCNCc1ccccc1OC)C3=O | 939 | 2210 | 3820 | 3510 | 
 | 512 | 1070 | 1600 |  | 797 | 1010 | 1750 | 381 | 2950 | 1000 | 1250 | 1050 |  | 1260 | 1250 | CNCCCNCCCN1C(=O)c2ccc3c4c(ccc(c24)C1=O)C(=O)N(CCCNCc1ccccc1OC)C3=O | 633 | 2130 | 1890 | 1030 | 
0.25 (≈ 0.157 µg/mL) | 200 | 213 | 564 |  | 288 | 390 | 229 | 309 | 2110 | 133 | 214 | 693 | 2200 | 356 | 2030 | COc1ccccc1CNCCCN1C(=O)c2ccc3c4c(ccc(c24)C1=O)C(=O)N(CCCNCCCCNCCCN)C3=O | 241 | 687 | 324 | 338 | 
0.5 (≈ 0.286 µg/mL) | 643 | 960 | 2300 | inactive | 826 | 1630 | 1090 | 998 | 4030 | 284 | 1300 | 1600 | 7000 | 747 | 3050 | COc1ccccc1CNCCCN1C(=O)c2ccc3c4c(ccc(c24)C1=O)C(=O)N(CCCCNCCCN)C3=O | 984 | 2040 | 886 | 1660 | Activity (Escherichia coli [12]): Active
 | 422 | 2070 | 5910 |  | 2080 | 3030 | 2670 | 2070 | 4040 | 456 | 1510 | 3650 |  | 1720 | 5240 | COc1ccccc1CNCCCN1C(=O)c2ccc3c4c(ccc(c24)C1=O)C(=O)N(CCCNCCNCCCN)C3=O | 1610 | 6700 | 1650 | 2100 | 
1 (≈ 0.631 µg/mL) | 333 | 200 | 1440 |  | 491 | 1590 | 1830 | 402 | 2360 | 289 | 976 | 1780 | 5500 | 605 | 1890 | COc1ccccc1CNCCCN1C(=O)c2ccc3c4c(ccc(c24)C1=O)C(=O)N(CCCOCCCCOCCCN)C3=O | 248 | 2080 | 771 | 1430 | 
